According to article PMC9350903 (ACS chemical neuroscience, 2021):
Where “and” joins values, the source holds several entries; their conditions need not be identical. Equal entries are not always repeated.

How the values were obtained:
[1] = target: T1, CSF-1R (Rattus norvegicus, UniProt Q00495); assay: [^3H]CPPC autoradiography in intrastriatal LPS rat brain tissues; type: binding
T1 sequence (Q00495 20-978): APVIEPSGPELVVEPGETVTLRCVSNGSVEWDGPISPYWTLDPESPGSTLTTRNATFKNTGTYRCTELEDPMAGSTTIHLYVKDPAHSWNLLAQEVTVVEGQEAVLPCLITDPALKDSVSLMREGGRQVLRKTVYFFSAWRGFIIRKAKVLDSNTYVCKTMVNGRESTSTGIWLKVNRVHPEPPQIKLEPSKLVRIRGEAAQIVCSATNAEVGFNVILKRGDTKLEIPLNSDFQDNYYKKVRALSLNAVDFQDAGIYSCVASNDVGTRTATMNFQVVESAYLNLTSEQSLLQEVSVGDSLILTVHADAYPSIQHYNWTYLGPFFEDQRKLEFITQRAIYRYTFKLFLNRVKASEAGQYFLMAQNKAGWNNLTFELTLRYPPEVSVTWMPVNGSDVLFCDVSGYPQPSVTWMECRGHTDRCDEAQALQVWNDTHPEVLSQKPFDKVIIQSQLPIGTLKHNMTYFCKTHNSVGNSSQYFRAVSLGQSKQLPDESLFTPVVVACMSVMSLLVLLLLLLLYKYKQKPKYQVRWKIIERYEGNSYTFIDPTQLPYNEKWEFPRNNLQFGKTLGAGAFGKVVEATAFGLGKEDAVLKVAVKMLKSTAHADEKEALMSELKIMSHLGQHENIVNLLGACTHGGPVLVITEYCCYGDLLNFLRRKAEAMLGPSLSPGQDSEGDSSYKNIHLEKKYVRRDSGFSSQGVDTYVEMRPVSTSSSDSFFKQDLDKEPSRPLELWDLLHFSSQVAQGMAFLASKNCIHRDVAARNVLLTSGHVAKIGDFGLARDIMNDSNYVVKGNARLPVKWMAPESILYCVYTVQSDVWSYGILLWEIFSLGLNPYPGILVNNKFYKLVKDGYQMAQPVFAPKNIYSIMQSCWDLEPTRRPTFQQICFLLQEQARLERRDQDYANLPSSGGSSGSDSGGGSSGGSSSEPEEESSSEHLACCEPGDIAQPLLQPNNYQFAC

[2] = target: T2, CSF-1R (Mus musculus, UniProt P09581); assay: [^3H]CPPC autoradiography in i.p. LPS mouse spleen tissues; type: binding
T2 sequence (P09581 20-977): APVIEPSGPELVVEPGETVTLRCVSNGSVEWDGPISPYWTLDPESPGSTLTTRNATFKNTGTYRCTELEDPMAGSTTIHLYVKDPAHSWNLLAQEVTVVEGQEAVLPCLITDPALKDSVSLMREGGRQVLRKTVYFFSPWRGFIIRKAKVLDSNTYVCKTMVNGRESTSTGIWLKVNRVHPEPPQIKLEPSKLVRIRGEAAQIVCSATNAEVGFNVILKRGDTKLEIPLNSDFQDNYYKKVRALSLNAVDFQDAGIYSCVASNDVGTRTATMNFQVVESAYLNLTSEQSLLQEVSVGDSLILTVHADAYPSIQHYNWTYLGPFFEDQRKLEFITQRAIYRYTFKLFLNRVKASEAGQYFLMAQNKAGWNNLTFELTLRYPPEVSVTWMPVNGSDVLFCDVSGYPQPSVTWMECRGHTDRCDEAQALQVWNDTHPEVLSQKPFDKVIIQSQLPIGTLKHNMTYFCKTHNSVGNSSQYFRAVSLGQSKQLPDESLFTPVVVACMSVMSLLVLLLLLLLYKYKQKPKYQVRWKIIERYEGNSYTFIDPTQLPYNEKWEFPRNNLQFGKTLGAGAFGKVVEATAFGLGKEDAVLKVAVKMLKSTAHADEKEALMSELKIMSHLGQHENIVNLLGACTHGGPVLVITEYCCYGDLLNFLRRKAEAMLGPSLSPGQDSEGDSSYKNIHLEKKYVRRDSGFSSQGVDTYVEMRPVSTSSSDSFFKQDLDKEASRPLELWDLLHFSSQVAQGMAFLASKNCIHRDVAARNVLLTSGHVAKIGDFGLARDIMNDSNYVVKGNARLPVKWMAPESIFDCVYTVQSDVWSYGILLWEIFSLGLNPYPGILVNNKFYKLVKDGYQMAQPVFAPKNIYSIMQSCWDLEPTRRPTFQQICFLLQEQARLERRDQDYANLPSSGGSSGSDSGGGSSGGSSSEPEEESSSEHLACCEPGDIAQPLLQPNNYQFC

[3] = target: 403 known kinases; assay: scanMAX KINOMEscan profile; type: binding; conditions: 10 μM unlabeled CPPC; number of kinases hit of number tested
Summary of the method: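 Outsourced scanMAX KINOMEscan competition-binding profile of 403 kinases. Unlabeled test compound was tested at 10 μM, and kinases with off-target binding were identified.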

[4] = target: T3, serotonin 5-HT3A receptor (Homo sapiens, UniProt P46098); assay: Eurofins DiscoverX SAFETYscan CNS safety panel
T3 sequence (P46098 24-478): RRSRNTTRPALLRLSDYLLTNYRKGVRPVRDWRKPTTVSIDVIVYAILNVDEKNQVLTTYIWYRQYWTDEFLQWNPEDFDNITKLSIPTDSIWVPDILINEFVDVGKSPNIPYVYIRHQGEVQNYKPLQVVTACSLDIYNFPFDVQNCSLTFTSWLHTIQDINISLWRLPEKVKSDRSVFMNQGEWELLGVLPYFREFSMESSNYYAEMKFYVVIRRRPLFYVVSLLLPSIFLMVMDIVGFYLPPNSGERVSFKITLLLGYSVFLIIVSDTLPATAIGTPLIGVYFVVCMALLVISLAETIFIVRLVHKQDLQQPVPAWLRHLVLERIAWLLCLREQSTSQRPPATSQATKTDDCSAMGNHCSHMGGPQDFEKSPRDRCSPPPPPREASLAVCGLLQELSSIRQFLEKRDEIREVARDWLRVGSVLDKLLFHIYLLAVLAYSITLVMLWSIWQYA

[5] = target: α4β2 nicotinic acetylcholine receptor (Homo sapiens, UniProt P17787+P43681); assay: Eurofins DiscoverX SAFETYscan CNS safety panel
[6] = target: NAV 1.5 sodium-gated channel (Homo sapiens, UniProt Q14524); assay: Eurofins DiscoverX SAFETYscan CNS safety panel
[7] = target: insulin receptor (Homo sapiens, UniProt P06213); assay: Eurofins DiscoverX SAFETYscan CNS safety panel
[8] = target: Tyrosine protein kinase LCK (Homo sapiens, UniProt P06239); assay: Eurofins DiscoverX SAFETYscan CNS safety panel
[9] = target: vascular endothelial growth factor receptor 2 (Homo sapiens, UniProt P35968); assay: Eurofins DiscoverX SAFETYscan CNS safety panel
[10] = test system: CSF-1R; conditions: [^11C]CPPC autoradiography in AD tissues; cited from earlier work
[11] = test system: Kit; conditions: cited from earlier work
[12] = test system: Axl; conditions: cited from earlier work
[13] = test system: TrkA; conditions: cited from earlier work
[14] = test system: Flt-3; conditions: cited from earlier work
[15] = test system: IRKβ; conditions: cited from earlier work
[16] = target: T2, CSF-1R; assay: [^3H]CPPC autoradiography in GBM mouse model brain tissue; type: binding; conditions: mouse GBM brain sections; 18 nM [^3H]CPPC; defined using unlabeled 10 μM CPPC
Summary of the method: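 Male-unspecified mice received a unilateral intrastriatal injection of 2.5e6 […] cells. Tumour-bearing mice were selected by MRI on day 10 and killed 9 days later. Brains were fresh-frozen and cut at 10 μm. Sections were incubated with tritiated test compound in 100% FBS for 2 h at room temperature. Non-specific binding used 10 μM unlabeled compound. Sections were washed in 0.5% BSA at 4 °C, then water at 4 °C, exposed to a phosphor screen for 5 days and analysed by ROI.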

[17] = test system: CSF-1R; assay: No-Wash Assay with [^3H]CPPC in LPS-treated spleen and LPS injected brains; type: binding; conditions: LPS-treated spleen, 7-day and 30-day post LPS injected brains
[18] = Storage stability of [^3H]CPPC; type: physicochemical; conditions: stored at −20 °C in ethanol; over the first 6 months
Summary of the method: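 Tritiated test compound (80 Ci/mmol; 1 mCi/mL stock) was stored in ethanol at −20 °C. Decomposition was measured at 2, 4 and 6 months.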

[19] = target: TSPO (Rattus norvegicus, UniProt P16257); assay: [^3H]PBR28 autoradiography in intrastriatal LPS rat brain tissues; type: binding
[20] = target: T4, TSPO (Mus musculus, UniProt P50637); assay: [^3H]PBR28 autoradiography in GBM mouse model brain tissue; type: binding
Summary of the method: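 Mice received an intrastriatal injection of 2.5e6 […] cells and were killed 19 days later. Fresh-frozen brain sections were incubated with 3 nM tritiated TSPO radioligand (total binding) and read by phosphor-screen autoradiography. Adjacent sections were immunostained for IBA-1. Tumour was located by anti-luciferase staining.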

[21] = target: T4, TSPO; assay: [^3H]PBR28 autoradiography in i.p. LPS mouse spleen tissues; type: binding
Summary of the method: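 C57bl/6 male mice, 10 weeks old, received LPS 1 mg/kg i.p. in saline for 3 or 4 consecutive days and were killed on day 5 or 6. Spleens were slow-frozen on dry ice and sectioned. Sections were incubated with ascending concentrations of tritiated TSPO radioligand in 100% FBS for 2 h at room temperature, then washed. […] Bmax and Kd came from non-linear regression of phosphor-screen ROI data.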

[22] = test system: TSPO; assay: No-Wash Assay with [^3H]PBR28 in LPS-treated spleen and LPS injected brains; type: binding; conditions: LPS-treated spleen, 7-day and 30-day post LPS injected brains
[23] = [^3H]CPPC saturation in i.p. LPS mouse spleen
[24] = 7-day post-LPS injection rat brain, [^3H]CPPC 3.5 nM, mean ± sd
[25] = rats sacrificed 30-days post-surgery
[26] = [^3H]PBR28 saturation in i.p. LPS mouse spleen

Chain of insulin receptor (P06213 28-1382): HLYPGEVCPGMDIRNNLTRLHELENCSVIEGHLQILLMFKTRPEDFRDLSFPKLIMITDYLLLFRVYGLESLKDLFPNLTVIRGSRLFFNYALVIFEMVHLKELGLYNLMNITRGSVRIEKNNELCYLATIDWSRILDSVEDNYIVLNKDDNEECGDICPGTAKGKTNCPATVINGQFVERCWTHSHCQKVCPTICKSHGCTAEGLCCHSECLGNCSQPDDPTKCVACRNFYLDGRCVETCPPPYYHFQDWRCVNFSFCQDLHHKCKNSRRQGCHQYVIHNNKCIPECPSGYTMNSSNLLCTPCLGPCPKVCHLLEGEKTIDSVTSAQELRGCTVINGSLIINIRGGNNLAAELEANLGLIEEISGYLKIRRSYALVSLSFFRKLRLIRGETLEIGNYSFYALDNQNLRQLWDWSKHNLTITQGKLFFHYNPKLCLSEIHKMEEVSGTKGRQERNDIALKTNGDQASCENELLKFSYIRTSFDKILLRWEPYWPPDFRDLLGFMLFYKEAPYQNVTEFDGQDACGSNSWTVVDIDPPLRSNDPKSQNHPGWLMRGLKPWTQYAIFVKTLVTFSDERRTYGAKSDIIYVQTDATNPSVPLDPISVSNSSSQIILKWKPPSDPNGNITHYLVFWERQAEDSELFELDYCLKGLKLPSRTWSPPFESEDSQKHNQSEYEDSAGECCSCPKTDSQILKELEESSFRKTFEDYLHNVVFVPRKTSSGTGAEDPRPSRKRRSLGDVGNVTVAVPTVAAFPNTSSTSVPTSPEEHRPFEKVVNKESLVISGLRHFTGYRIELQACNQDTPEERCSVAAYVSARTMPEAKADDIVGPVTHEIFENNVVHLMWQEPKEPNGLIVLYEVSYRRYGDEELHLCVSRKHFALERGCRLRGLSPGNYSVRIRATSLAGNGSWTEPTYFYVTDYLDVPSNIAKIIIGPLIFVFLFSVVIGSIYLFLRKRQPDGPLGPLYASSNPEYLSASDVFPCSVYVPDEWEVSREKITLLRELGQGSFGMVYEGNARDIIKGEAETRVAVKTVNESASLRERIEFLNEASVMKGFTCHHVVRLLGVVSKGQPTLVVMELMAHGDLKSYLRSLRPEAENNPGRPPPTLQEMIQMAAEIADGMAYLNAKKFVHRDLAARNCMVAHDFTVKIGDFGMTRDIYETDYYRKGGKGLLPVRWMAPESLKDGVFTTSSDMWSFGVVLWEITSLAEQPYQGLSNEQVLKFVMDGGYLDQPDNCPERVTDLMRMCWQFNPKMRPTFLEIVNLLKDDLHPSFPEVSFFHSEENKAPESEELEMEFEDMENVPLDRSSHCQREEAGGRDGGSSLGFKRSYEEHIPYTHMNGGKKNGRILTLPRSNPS
Chain of Tyrosine protein kinase LCK (P06239 whole entry): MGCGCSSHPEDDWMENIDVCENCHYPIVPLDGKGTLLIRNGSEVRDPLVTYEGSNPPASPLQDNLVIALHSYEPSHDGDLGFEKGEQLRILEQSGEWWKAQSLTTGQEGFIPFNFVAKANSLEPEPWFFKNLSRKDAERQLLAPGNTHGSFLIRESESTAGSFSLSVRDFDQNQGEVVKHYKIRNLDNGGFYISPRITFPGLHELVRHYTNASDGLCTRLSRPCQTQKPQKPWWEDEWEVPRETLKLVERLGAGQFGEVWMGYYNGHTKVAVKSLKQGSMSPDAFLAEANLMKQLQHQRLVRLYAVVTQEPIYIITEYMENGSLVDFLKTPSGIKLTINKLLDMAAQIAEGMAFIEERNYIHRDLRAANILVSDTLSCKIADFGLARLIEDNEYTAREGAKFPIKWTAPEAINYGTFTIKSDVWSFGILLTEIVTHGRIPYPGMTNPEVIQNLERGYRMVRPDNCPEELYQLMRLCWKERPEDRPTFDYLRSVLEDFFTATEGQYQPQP
Chain of α4β2 nicotinic acetylcholine receptor (P43681 29-627 limits assumed): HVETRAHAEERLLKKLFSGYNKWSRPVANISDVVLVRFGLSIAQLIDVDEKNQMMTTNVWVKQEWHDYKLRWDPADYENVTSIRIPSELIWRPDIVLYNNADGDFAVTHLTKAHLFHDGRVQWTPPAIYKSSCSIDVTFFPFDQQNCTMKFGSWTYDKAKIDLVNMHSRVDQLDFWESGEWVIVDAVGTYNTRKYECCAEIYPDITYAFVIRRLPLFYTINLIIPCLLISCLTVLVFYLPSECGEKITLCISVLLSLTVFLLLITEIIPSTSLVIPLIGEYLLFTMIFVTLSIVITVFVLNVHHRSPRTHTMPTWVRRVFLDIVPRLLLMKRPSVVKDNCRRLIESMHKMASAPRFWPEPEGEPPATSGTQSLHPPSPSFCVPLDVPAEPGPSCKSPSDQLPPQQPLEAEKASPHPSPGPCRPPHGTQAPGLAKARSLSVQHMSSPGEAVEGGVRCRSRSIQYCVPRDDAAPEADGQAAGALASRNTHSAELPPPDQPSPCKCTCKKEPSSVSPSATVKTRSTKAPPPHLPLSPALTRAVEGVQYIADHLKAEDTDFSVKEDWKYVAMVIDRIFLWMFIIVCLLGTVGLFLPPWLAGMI
Chain of α4β2 nicotinic acetylcholine receptor (P17787 26-502): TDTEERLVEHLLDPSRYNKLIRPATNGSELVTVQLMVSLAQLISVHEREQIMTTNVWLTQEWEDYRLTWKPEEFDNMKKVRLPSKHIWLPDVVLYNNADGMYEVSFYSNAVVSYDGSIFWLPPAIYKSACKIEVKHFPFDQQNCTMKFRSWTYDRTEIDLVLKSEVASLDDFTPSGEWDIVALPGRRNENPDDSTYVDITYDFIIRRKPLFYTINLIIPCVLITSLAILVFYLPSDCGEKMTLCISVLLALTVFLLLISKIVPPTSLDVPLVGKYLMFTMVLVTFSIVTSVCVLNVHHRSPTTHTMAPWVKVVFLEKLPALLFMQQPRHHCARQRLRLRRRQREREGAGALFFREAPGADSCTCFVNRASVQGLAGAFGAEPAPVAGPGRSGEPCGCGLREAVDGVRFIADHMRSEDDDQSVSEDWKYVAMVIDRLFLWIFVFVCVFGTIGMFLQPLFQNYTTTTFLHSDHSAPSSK
Chain of NAV 1.5 sodium-gated channel (Q14524 whole entry): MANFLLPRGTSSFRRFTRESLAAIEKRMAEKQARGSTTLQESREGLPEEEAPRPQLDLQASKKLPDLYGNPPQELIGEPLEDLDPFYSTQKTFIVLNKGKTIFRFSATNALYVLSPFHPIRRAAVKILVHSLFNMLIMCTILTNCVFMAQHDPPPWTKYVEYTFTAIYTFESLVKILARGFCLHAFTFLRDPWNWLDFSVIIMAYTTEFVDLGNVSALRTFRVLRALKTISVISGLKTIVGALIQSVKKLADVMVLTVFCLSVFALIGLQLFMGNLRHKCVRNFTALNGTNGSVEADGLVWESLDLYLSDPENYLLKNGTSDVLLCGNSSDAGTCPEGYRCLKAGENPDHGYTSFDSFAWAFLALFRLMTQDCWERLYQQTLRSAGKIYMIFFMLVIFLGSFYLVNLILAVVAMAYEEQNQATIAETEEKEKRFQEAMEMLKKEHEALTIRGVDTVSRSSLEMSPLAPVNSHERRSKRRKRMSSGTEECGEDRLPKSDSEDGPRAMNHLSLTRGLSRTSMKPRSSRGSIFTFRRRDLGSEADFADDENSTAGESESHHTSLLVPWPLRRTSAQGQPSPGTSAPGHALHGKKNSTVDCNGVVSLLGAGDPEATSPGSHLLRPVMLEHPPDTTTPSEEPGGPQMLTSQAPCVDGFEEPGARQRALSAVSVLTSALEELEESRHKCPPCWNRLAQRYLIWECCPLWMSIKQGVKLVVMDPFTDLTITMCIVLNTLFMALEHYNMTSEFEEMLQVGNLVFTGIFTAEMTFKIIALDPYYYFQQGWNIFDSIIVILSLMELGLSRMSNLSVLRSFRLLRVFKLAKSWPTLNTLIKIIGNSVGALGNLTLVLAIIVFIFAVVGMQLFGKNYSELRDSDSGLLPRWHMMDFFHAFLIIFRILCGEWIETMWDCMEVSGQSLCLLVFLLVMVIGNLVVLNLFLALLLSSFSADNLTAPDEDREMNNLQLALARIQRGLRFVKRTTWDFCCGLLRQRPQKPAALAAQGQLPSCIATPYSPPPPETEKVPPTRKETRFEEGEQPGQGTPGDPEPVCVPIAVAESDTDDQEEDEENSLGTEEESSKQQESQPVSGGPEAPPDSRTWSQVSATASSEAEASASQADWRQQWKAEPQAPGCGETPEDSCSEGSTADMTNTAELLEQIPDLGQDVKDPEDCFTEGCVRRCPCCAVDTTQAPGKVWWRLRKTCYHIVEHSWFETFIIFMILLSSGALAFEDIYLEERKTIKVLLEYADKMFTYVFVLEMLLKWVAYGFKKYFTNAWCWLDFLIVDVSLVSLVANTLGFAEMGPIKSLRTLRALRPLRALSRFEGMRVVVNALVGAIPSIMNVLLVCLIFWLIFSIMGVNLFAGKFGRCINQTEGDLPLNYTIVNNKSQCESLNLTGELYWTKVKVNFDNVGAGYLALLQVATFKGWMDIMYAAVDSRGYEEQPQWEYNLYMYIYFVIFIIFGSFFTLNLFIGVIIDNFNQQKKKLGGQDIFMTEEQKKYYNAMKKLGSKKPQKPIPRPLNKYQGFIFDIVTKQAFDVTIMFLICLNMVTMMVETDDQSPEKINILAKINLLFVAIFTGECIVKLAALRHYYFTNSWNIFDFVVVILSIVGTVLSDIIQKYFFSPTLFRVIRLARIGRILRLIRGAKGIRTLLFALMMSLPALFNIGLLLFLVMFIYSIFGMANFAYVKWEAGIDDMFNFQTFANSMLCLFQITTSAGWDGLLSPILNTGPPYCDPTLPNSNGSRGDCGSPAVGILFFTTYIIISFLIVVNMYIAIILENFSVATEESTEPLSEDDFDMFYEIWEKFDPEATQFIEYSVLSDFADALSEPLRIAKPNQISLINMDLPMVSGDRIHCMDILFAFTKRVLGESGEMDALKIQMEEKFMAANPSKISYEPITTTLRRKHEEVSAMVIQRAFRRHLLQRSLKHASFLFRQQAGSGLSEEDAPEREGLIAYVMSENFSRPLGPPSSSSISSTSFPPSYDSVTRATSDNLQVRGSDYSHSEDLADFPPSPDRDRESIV

Compound: CN1CCN(c2ccc(NC(=O)c3ccc(C#N)o3)c(N3CCCCC3)c2)CC1 [CPPC, 5-cyano-N-(4-(4-methylpiperazin-1-yl)-2-(piperidin-1-yl)phenyl)furan-2-carboxamide]
- displacement of [^3H]CPPC binding ([1]; 10 μM unlabeled CPPC, LPS rodent brain tissue): up to 50%
- % inhibition of [^3H]CPPC binding (signal-to-noise) ([1]; 7-day post-LPS rat brain, 10 μM unlabeled CPPC, [^3H]CPPC 3.5 nM): 49.9 ± 2.9%
- inhibition of [^3H]CPPC binding ([1]; ipsilateral hemisphere of 30-day LPS rat brain, 10 μM competitor, [^3H]CPPC 3 nM): 60%
- IC50 [2]: 9.4 nM
- hillslope (nH) ([2]; CPPC concentration curve vs [^3H]CPPC in i.p. LPS spleen): 0.46
- inhibition of [^3H]CPPC binding ([2]; i.p. LPS mouse spleen (n = 6), 10 μM competitor, [^3H]CPPC 3 nM): 85% and > 80%
- kinase targets with off-target binding [3]: 204 of 403
- IC50 [4]: 5860 nM
- IC50 [5]: 4880 nM
- IC50 [6]: 6510 nM
- IC50 [7]: 70 nM
- IC50 [8]: 22 nM
- IC50 [9]: 74 nM
- ratio of total baseline binding to the inhibited condition [10]: 1.7–2.7
- concentration of off-target binding [11]: less than 0.1 μM
- concentration of off-target binding [12]: less than 0.1 μM
- concentration of off-target binding [13]: less than 0.1 μM
- concentration of off-target binding [14]: less than 0.1 μM
- concentration of off-target binding [15]: less than 0.1 μM

Compound: CN1CCN(c2ccc(NC(=O)c3ccc(C#N)o3)c(N3CCCCC3)c2)CC1 [[^3H]CPPC, [^3H] 5-cyano-N-(4-(4-methylpiperazin-1-yl)-2-(piperidin-1-yl)phenyl)furan-2-carboxamide]
- Kd [2, 23]: 4.3 nM

Compound: [3H]C([3H])([3H])N1CCN(c2ccc(NC(=O)c3ccc(C#N)o3)c(N3CCCCC3)c2)CC1 [[^3H]CPPC, [^3H] 5-cyano-N-(4-(4-methylpiperazin-1-yl)-2-(piperidin-1-yl)phenyl)furan-2-carboxamide]
- [^3H]CPPC binding, contralateral hemisphere [1, 24]: 17.9 ± 1.1 nCi/mg
- [^3H]CPPC binding, ipsilateral hemisphere [1, 24]: 18.9 ± 1.7 nCi/mg
- saturability of [^3H]CPPC binding ([1]; 30-day LPS rat brain sections, radioligand concentration up to 40 nM): failed to saturate
- total binding of [^3H]CPPC ([1]; ipsilateral hemisphere of 30-day LPS rat brain, [^3H]CPPC 3 nM): 15 nCi/mg
- specific signal of [^3H]CPPC [16]: ~ 60%
- Bmax [2, 23]: 1339 fmol/mg tissue
- baseline radioligand binding of [^3H]CPPC ([2]; i.p. LPS mouse spleen, [^3H]CPPC 3 nM): 100 nCi/mg
- specific binding under No-Wash Assay conditions [17]: lack of specific binding
- rate of decomposition [18]: less than 3%

Compound: COc1ccccc1CN(C(C)=O)c1cnccc1Oc1ccccc1 [[^3H]PBR28]
- Bmax ([19]; [^3H]PBR28 saturation, ipsilateral hemisphere of 30-day LPS rat brain): 620.7 fmol/mg
- [^3H]PBR28 specific binding, contralateral hemisphere ([19]; rats sacrificed 7-days post-surgery): 29.0 ± 3.1 nCi/mg
- [^3H]PBR28 specific binding, ipsilateral hemisphere ([19]; rats sacrificed 7-days post-surgery, mean ± sd): 83.5 ± 48.9 nCi/mg
- [^3H]PBR28 specific binding, contralateral hemisphere [19, 25]: 14.0 ± 2.36 nCi/mg
- [^3H]PBR28 specific binding, ipsilateral hemisphere [19, 25]: 36.2 ± 4.07 nCi/mg
- [^3H]PBR28 binding density ([20]; areas of decreased immunostaining for inflammatory cells): 620 MDC/mm^2
- relative target density ([^3H]PBR28 specific signal) ([20]; region of the tumor and immediately proximal areas): 250500 MDC/mm^2
- Bmax [21, 26]: 14771 fmol/mg tissue
- Kd [21, 26]: 2.4 nM
- specific binding ([21]; defined using unlabeled 10 μM FEPPA, i.p. LPS mouse spleen): 99 ± 0.03%
- specific binding under No-Wash Assay conditions [22]: > 60%
